# Assay results reported in paper PMC11696753 (ACS Omega, 2024).
# Residue numbers refer to the chain shown, from its start.
# Columns and labels:
# SW480 cell line = test: MTT antiproliferative assay, SW480 cell line; type: cell-based, human; details: for inhibition of SW480 cells compared with the CVB-D group: 10 μM, CVB-D 12 μM
# In short: (§1)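 MTT assay. Cells were grown in DMEM with 10% FBS and 1% penicillin/streptomycin at 37 °C, 5% CO2, then seeded at 5 × 10^3 to 6 × 10^3 cells/mL in 96-well plates. Screening was at 10 μM, with CVB-D (12 μM) as positive control and curcumin as comparator. The dose range was 0–8 μM in 1 μM steps. Solvent-only wells served as controls. Read-out was absorbance of DMSO-dissolved formazan. Data are mean ± SD, n ≥ 3.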
# CT26 cell line = test: MTT antiproliferative assay, CT26 cell line; type: cell-based, mouse
# In short: as §1
# SHP-2 [1] = biological target: T1, SHP-2 (Homo sapiens, UniProt Q06124); test: Western blot, SHP-2 expression in SW480 cells; type: cell-based; details: SW480, 8 μM
# T1 sequence (Q06124 1-593): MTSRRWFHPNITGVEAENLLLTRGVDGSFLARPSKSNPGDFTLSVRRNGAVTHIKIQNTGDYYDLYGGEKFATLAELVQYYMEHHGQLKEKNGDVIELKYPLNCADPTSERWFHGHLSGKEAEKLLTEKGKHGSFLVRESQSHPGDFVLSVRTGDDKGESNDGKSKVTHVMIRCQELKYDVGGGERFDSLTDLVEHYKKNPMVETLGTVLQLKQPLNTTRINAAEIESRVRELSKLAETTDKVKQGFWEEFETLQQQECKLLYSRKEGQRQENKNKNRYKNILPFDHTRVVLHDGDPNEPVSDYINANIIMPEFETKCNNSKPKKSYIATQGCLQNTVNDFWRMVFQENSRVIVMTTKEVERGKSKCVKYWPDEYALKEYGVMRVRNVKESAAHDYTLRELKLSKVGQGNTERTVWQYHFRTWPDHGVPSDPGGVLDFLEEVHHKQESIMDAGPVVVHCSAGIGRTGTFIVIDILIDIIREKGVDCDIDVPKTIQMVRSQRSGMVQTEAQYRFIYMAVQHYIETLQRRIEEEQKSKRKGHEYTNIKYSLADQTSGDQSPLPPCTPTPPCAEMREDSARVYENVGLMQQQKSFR
# In short: (§2)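 Western blot. SW480 or CT26 cells were seeded at 3 × 10^5 to 5 × 10^5/mL, allowed to adhere, then exposed to 0 (control) or 8 μM test compound for 24 h. Lysate protein was quantified by BCA and equalised, boiled, separated by SDS-PAGE, transferred to PVDF and detected with peroxidase labeling. Data are mean ± SD, at least three independent replicates, analysed by one-way ANOVA or t test.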
# Akt [2] = test: Western blot, Akt expression in CT26 cells; type: cell-based, mouse; details: CT26, 8 μM
# In short: as §2
# p27 [3] = test: Western blot, p27 expression in CT26 cells; type: cell-based, mouse; details: CT26, 8 μM vs control
# In short: as §2
# Parkin [4] = test: Western blot, Parkin expression in CT26 cells; type: cell-based, mouse; details: CT26, 8 μM vs control
# In short: as §2
# PI3K and Akt proteins = test: Western blot, PI3K-Akt pathway in TAMs; type: cell-based
# In short: (§3)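 Western blot in tumour–macrophage cocultures: SW480 with THP-1 (human) and CT26 with RAW264.7 (mouse). Coculture drives the macrophages toward a cancer-promoting phenotype, after which test compound is applied. Protein was quantified by BCA, separated by SDS-PAGE, transferred to PVDF and detected with peroxidase labeling. Comparisons were against both the control and the untreated coculture. Data are mean ± SD, n ≥ 3.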
# RAW264.7 cell line = test: MTT cytotoxicity, RAW264.7 cell line; type: cell-based, mouse; details: 0 to 8 μM, all concentrations
# In short: (§4)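 Viability of THP-1 (human monocytic) and RAW264.7 (mouse macrophage) cells was measured by MTT. Cells were grown in DMEM with 10% FBS at 37 °C, 5% CO2, then seeded at 5 × 10^3 to 6 × 10^3 cells/mL. Test compound was given at 0–8 μM alongside an equal-volume solvent control. Read-out was absorbance after DMSO solubilisation of formazan. Data are mean ± SD from at least three independent experiments.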
# PINK1 [5] = test: Western blot, PINK1 expression in CT26 cells; type: cell-based, mouse; details: CT26, 8 μM vs control
# In short: as §2
# Cyclin-D1 [6] = test: Western blot, Cyclin-D1 expression in SW480 cells; type: cell-based, human; details: SW480, 8 μM
# In short: as §2
# SHP-2 [7] = biological target: T1, SHP-2; test: Western blot, SHP-2 in human TME; type: cell-based; details: SW480 cocultured with THP-1
# In short: as §3
# CDK1 [8] = biological target: CDK1 (Homo sapiens, UniProt P06493); test: Western blot, CDK1 expression in SW480 cells; type: cell-based; details: SW480, 8 μM
# CDK1 (Homo sapiens, UniProt P06493), sequence (P06493 whole entry): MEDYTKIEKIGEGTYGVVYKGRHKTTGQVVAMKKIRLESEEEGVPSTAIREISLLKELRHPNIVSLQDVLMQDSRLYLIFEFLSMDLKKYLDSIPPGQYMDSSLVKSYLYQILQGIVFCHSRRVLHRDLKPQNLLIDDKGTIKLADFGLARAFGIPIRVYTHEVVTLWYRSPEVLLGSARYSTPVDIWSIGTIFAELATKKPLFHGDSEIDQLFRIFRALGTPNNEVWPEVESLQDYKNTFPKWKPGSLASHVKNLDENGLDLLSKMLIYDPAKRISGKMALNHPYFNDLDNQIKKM
# In short: as §2
# RKO cell line = test: MTT antiproliferative assay, RKO cell line; type: cell-based, human; details: NCM460 vs RKO
# In short: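 Selectivity index is the IC50 in normal colon epithelial NCM460 cells divided by the IC50 in the colorectal cancer line. Both IC50s come from MTT viability assays: solvent-treated controls, formazan dissolved in DMSO, absorbance read-out, at least three independent replicates.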
# SHP-2 [9] = biological target: T2, SHP-2 (Mus musculus, UniProt P35235); test: Western blot, SHP-2 in mouse TME; type: cell-based; details: CT26 cocultured with RAW264.7
# T2 sequence (P35235 1-593): T1 sequence (Q06124 1-593) with M450V, A550V, K590R
# In short: as §3
# THP-1 cell line = test: MTT cytotoxicity, THP-1 cell line; type: cell-based, human; details: 0 to 8 μM, all concentrations
# In short: as §4
# PINK1 [10] = test: Western blot, PINK1 expression in SW480 cells; type: cell-based, human; details: SW480, 8 μM vs control
# In short: as §2
# NCM460 cell line = test: MTT cytotoxicity, normal colon epithelial cell line NCM460; type: cell-based, human
# In short: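 MTT viability in NCM460 normal human colon epithelial cells. Test compound and curcumin were each tested at 0, 5, 10, 20, 40 and 80 μM, diluted in medium from a 10 mmol/L DMSO stock, against a solvent control. Formazan was dissolved in DMSO and absorbance read. Toxicity was graded by USP classification. Data are mean ± SD, at least three independent replicates.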
# PI3K [11] = test: Western blot, PI3K expression in CT26 cells; type: cell-based, mouse; details: CT26, 8 μM
# In short: as §2
# SHP-2 [12] = biological target: T2, SHP-2; test: Western blot, SHP-2 expression in CT26 cells; type: cell-based; details: CT26, 8 μM
# In short: as §2
# Parkin [13] = test: Western blot, Parkin expression in SW480 cells; type: cell-based, human; details: SW480, 8 μM vs control
# In short: as §2
# PI3K [14] = test: Western blot, PI3K expression in SW480 cells; type: cell-based, human; details: SW480, 8 μM
# In short: as §2
# p27 [15] = test: Western blot, p27 expression in SW480 cells; type: cell-based, human; details: SW480, 8 μM vs control
# In short: as §2
# CDK1 [16] = biological target: CDK1 (Mus musculus, UniProt P11440); test: Western blot, CDK1 expression in CT26 cells; type: cell-based; details: CT26, 8 μM
# CDK1 (Mus musculus, UniProt P11440), sequence (P11440 whole entry): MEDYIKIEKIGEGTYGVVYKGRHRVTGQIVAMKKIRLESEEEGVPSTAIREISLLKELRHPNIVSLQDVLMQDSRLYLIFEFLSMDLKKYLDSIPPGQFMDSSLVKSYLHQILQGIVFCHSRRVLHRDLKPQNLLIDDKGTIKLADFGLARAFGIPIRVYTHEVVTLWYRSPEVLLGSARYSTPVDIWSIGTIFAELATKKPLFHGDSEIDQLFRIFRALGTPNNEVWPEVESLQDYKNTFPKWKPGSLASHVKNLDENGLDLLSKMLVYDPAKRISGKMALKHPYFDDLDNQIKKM
# In short: as §2
# Cyclin-D1 [17] = test: Western blot, Cyclin-D1 expression in CT26 cells; type: cell-based, mouse; details: CT26, 8 μM
# In short: as §2
# [18] = tested on: chemokine receptors, CC and CXC chemokine subfamilies; test: Chemokine mRNA levels in human and mouse TME; type: cell-based; details: human and mouse TME cocultures
# In short: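 Human system: SW480 cells cocultured with THP-1 cells. Mouse system: CT26 cells cocultured with RAW264.7 cells. Coculture induces the macrophages to differentiate into cancer-promoting cells, which are then treated with test compound. Chemokine receptor and CC/CXC chemokine mRNA levels were measured and compared with the control group. Data are mean ± SD from at least three independent replicates.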
# Akt [19] = test: Western blot, Akt expression in SW480 cells; type: cell-based, human; details: SW480, 8 μM
# In short: as §2
# [20] = tested on: cytokines (TGF-β, IL-10, and Arg-1); test: Western blot, cytokine expression in the TME; type: cell-based; details: vs coculture
# In short: as §3
structure (smiles),measurement,setting,value
"COc1cc(/C=C/C(=O)/C(=C\C2=CC=C[CH]2[Fe][CH]2C=CC=C2)C(=O)/C=C/c2ccc(OC)c(OC)c2)ccc1O (stereo not shown) [Compound 3b, Cyclopenta-2,4-dien-1-yl(2-((1E,4E)-5(3,4-dimethoxyphenyl)-2-((E)-3-(4-hydroxy-3-methoxyphenyl)acryloyl)-3-oxopenta-1,4-dien-1-yl)cyclopenta-2,4-dien-1-yl)iron]",inhibition of SW480 cells compared with the CVB-D group,SW480 cell line,markedly superior
same,proliferative capacity of CT26 cells compared to the control group,CT26 cell line; 10 μM,significant differences
same,proliferative capacity of CT26 cells compared to the CVB-D group,"CT26 cell line; 10 μM, CVB-D 12 μM",no significant difference
"COc1ccc(/C=C/C(=O)C(=CC2=CC=C[CH]2[Fe][CH]2C=CC=C2)C(=O)/C=C/c2ccc(OC)c(OC)c2)cc1OC (stereo not shown) [Compound 3f, Cyclopenta-2,4-dien-1-yl(2-((E)-5(3,4-dimethoxyphenyl)-2-((E)-3-(3,4-dimethoxyphenyl)acryloyl)-3-oxopenta-1,4-dien-1-yl)cyclopenta-2,4-dien-1-yl)iron]",SHP-2 inhibition rate,SHP-2 [1],76%
same,Akt expression inhibition rate,Akt [2],50%
same,expression of p27 protein,p27 [3],significantly increased
same,expression of Parkin protein,Parkin [4],significantly increased
same,expression levels of PI3K and Akt proteins in both coculture systems,PI3K and Akt proteins,reduced
same,cell viability of RAW264.7 cells,RAW264.7 cell line,~100%
same,expression of PINK1 protein,PINK1 [5],significantly increased
same,Cyclin-D1 protein expression inhibition rate,Cyclin-D1 [6],19%
same,inhibition rate on SHP-2 target in human TME,SHP-2 [7],65%
same,inhibition of SW480 cells compared with the CVB-D group,SW480 cell line,markedly superior
same,"selectivity index (SI), IC50 normal cells / IC50 SW480",SW480 cell line; NCM460 vs SW480,250
same,concentration of strongest (optimal) inhibition,"SW480 cell line; SW480, tested 0-8 μM",8 µM
same,concentration at which significant inhibition begins,"SW480 cell line; SW480, vs control",4 µM
same,IC50,"SW480 cell line; read-out: IC50 against SW480 cells, SW480 cells, MTT",3710 nM
same,CDK1 inhibition rate,CDK1 [8],18%
same,"selectivity index (SI), IC50 normal cells / IC50 RKO",RKO cell line,162
same,inhibition rate on SHP-2 target in mouse TME,SHP-2 [9],32%
same,cell viability of THP-1 cells,THP-1 cell line,~100%
same,expression of PINK1 protein,PINK1 [10],significantly up-regulated
same,USP toxicity classification to normal colon epithelial cells,NCM460 cell line; NCM460,low toxic/nontoxic
same,viability of NCM460 cells,"NCM460 cell line; at all concentrations (0, 5, 10, 20, 40, 80 μM)",above 87%
same,PI3K expression inhibition rate,PI3K [11],15%
same,SHP-2 inhibition rate,SHP-2 [12],24%
same,proliferative capacity of CT26 cells compared to the control group,CT26 cell line; 10 μM,significant differences
same,optimal inhibitory concentration,"CT26 cell line; CT26, tested 0-8 μM",8 µM
same,concentration at which an inhibitory effect is demonstrated,"CT26 cell line; CT26, vs control",3 µM
same,"selectivity index (SI), IC50 normal cells / IC50 CT26",CT26 cell line; NCM460 vs CT26,654
same,IC50,"CT26 cell line; read-out: IC50 against CT26 cells, CT26 cells, MTT",1420 nM
same,expression of Parkin protein,Parkin [13],significantly up-regulated
same,PI3K expression inhibition rate,PI3K [14],46%
same,expression of p27 protein,p27 [15],significantly increased
same,CDK1 inhibition rate,CDK1 [16],20%
same,effect on Cyclin-D1 protein compared to SW480,Cyclin-D1 [17],stronger inhibitory effect
same,effect on CCL and CXCL subfamilies (mRNA),[18],able to inhibit
same,mRNA levels of CCR chemokine receptors,[18],significantly reduced
same,Akt expression inhibition rate,Akt [19],48%
same,"expression levels of cytokines (TGF-β, IL-10, Arg-1) in the TME",[20],significantly reduced
